From ChEMBL document CHEMBL5113474, “Triazole-substituted phenylboronic acids as tunable lead inhibitors of KPC-2 antibiotic resistance” (Eur J Med Chem, 2022)
Converted amounts (≈) assume the structure as drawn. The source made the active and inactive calls. The calls are words filed in the database; no cut-off is given here.

Experiments:
[1] = Inhibition of class C […]beta-lactamase AmpC (unknown origin); set-up: species or system Bacteria
[2] = test system: Escherichia coli; format: functional, BL21 (DE3); conditions: time 16-18 hrs
[3] = Cytotoxicity against HEK293 cells assessed as cell viability at 5 to 50 ug/ml incubated for 24 hrs by MTT assay relative to control; conditions: human, at 5 to 50 µg/mL
[4] = test system: Escherichia coli; assay: microbe, parasite or virus in culture; format: functional; conditions: BL21 (DE3), dose 5 µg/ml, time 16-20 hrs
[5] = physchem; conditions: 0.1 M phosphate buffer, pH 4.3
[6] = Inhibition of bacterial beta-lactamase KPC-2 expressed in Escherichia coli BL21 (DE3) using nitrocefin as substrate assessed as inhibition constant by Cheng-Prusoff equation analysis; set-up: species or system Bacteria
[7] = test system: Escherichia coli; assay: microbe, parasite or virus in culture; format: functional; conditions: BL21 (DE3), dose 50 µg/ml, time 16-20 hrs
[8] = test system: Escherichia coli; assay: Antibacterial activity against Escherichia coli NCTC10418; format: functional
[9] = test system: Escherichia coli; assay: microbe, parasite or virus in culture; format: functional; conditions: BL21 (DE3), dose 5 µg/ml, time 16-20 hrs; remark: listed apart in the source
[10] = test system: Escherichia coli; assay: microbe, parasite or virus in culture; format: functional; conditions: BL21 (DE3), dose 50 µg/ml, time 16-20 hrs; remark: listed apart in the source
[11] = test system: Bacteria; assay: Inhibition of bacterial beta-lactamase KPC-2 expressed in Escherichia coli BL21 (DE3) using nitrocefin as substrate at 1 uM by spectrophotometric analysis relative to control
Outline: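 Purified recombinant KPC-2 tested against the chromogenic β-lactam nitrocefin at 1 µM inhibitor. Hydrolysis was followed as the rise in absorbance at 482 nm (ε482 = 17,400 M-1 cm-1). Activity is expressed as percent inhibition relative to an uninhibited control.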

[12] = Cytotoxicity against HEK293 cells assessed as cell viability at 5 to 50 ug/ml incubated for 24 hrs in presence of cefotaxime by MTT assay relative to control; conditions: human, at 5 to 50 µg/mL
[13] = Inhibition of beta-lactamase TEM-1 (unknown origin); set-up: species or system Bacteria
[14] = Inhibition of Metallo-beta-lactamase VIM-1 (unknown origin); set-up: species or system Bacteria
[15] = Inhibition of beta-lactamase OXA (unknown origin); set-up: species or system Bacteria
[16] = Inhibition of beta-lactamase SHV-12 (unknown origin); set-up: species or system Bacteria
[17] = Inhibition of beta-lactamase KPC-2 (unknown origin); set-up: species or system Bacteria
[18] = Inhibition of beta-lactamase CTX-M (unknown origin); set-up: species or system Bacteria
[19] = Solubility of the compound at 0.1 mM in 0.1 M phosphate buffer; format: physicochemical; conditions: 100 µM
[20] = Inhibition of beta-lactamase P99 (unknown origin); set-up: species or system Bacteria
[21] = Inhibition of beta-lactamase PDC-3 (unknown origin); set-up: species or system Bacteria
[22] = physchem; conditions: 0.1 M phosphate buffer
[23] = test system: Escherichia coli; assay: Potentiation of cefotaxime induced antibacterial activity against Escherichia coli expressing CMY-4/TEM-1 assessed as cefotaxime MIC at 5 ug/ml incubated for 16 to 20 hrs by microdilution method; format: functional; conditions: dose 5 µg/ml, time 16-20 hrs
Outline: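 Cefotaxime MIC re-measured with the boronic acid inhibitor held at a fixed 5 μg/mL, lowered from an earlier 50 μg/ml fixed-dose combination; MICs interpreted against CLSI susceptibility categories.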

[24] = test system: Klebsiella pneumoniae; assay: Antibacterial activity against Klebsiella pneumoniae harboring OXA-48 assessed as bacterial growth inhibition incubated for 16 to 20 hrs by microdilution method; format: functional; conditions: time 16-20 hrs
[25] = test system: Proteus mirabilis; assay: Antibacterial activity against Proteus mirabilis producing CTX-M-14/CMY-2 assessed as bacterial growth inhibition incubated for 16 to 20 hrs by microdilution method; format: functional; conditions: time 16-20 hrs
[26] = test system: Escherichia coli; assay: Antibacterial activity against Escherichia coli expressing CMY-4/TEM-1 assessed as bacterial growth inhibition at 0.06 to 64 ug/ml incubated for 16 to 20 hrs by microdilution method; format: functional, organism-based; conditions: dose 0.06-64 µg/ml, time lower […], time upper 20.0 hrs

| SMILES | inhibition zone (IZ) [2] | MIC [4] | pKa at 100 µM [5] | Ki [6] | MIC [7] | MIC [8] | MIC [9] | MIC [10] | inhibition [11] | also measured |
| --- | --- | --- | --- | --- | --- | --- | --- | --- | --- | --- |
| O=S(=O)(NCB(O)O)c1ccc(-c2nnn[nH]2)cc1C(F)(F)F |  |  |  |  |  |  |  |  |  | Ki [1]: 0.05 nM |
| OB(O)c1cccc(-n2cc(-c3ccsc3)nn2)c1 | 29.9 mm | 0.25 µg/mL (≈ 0.922 µM) | 8.31 | 38 nM | 0.12 µg/mL (≈ 0.443 µM) | > 64 µg/mL | 1 µg/mL (≈ 3.69 µM) | 0.25 µg/mL (≈ 0.922 µM) | 75% | viability at 24 h [3]: > 80%; viability at 24 h [12]: > 80% |
| O=C(O)c1cccc2c1OB(O)C(NC(=O)C1CCCCC1)C2 (stereo not drawn) |  |  |  |  |  |  |  |  |  | IC50 [13]: 2.6 nM; IC50 [14]: 1000 nM; IC50 [1]: 68 nM; IC50 [15]: 220 nM |
| O=C(Cc1cccs1)N[C@H](B(O)O)c1cccc(C(=O)O)c1 |  |  |  |  |  |  |  |  |  | IC50 [16]: 40 nM; Ki [1]: 1 nM; IC50 [17]: 60 nM |
| CC(C)(O/N=C(/C(=O)NCB(O)O)c1cnc(N)s1)C(=O)O |  |  |  |  |  |  |  |  |  | Ki [18]: 4 nM |
| OB(O)c1cc(-n2cc(-c3ccsc3)nn2)cc(F)c1F | 19.8 mm |  |  | 5900 nM |  |  |  |  |  | solubility [19]: Insoluble |
| O=C(Cc1cccs1)N[C@@H](Cn1cc(-c2cccc(C(=O)O)c2)nn1)B(O)O |  |  |  |  |  |  |  |  |  | IC50 [16]: 140 nM; Ki [20]: 14 nM; Ki [21]: 8 nM; IC50 [17]: 40 nM |
| O=[N+]([O-])c1ccc(F)c(B(O)O)c1 | 30.5 mm |  | 6.03 |  |  |  |  |  |  | pKa [22]: 6 |
| [N-]=[N+]=Nc1cc(B(O)O)c(F)cc1F | 23.4 mm | ≤ 0.06 µg/mL | 6.27 | 7800 nM | 0.12 µg/mL (≈ 0.603 µM) | > 64 µg/mL | 8 µg/mL (≈ 40.2 µM) | 16 µg/mL (≈ 80.4 µM) | 0% | viability at 24 h [3]: > 80%; viability at 24 h [12]: > 80% |
| OB(O)c1cc(-n2cc(-c3ccsc3)nn2)c(F)cc1F | 28.8 mm | ≤ 0.06 µg/mL | 6.27 | 1840 nM | ≤ 0.06 µg/mL | > 64 µg/mL | 4 µg/mL (≈ 13 µM) | ≤ 0.06 µg/mL | 21% | viability at 24 h [3]: > 80%; MIC [23]: 0.12 µg/mL; viability at 24 h [12]: > 80% |
| CO/N=C(\C(=O)N[C@@H]1C(=O)N2C(C(=O)O)=C(COC(C)=O)CS[C@H]12)c1csc(N)n1 [CEFOTAXIME] |  |  |  |  |  |  |  |  |  | MIC [24]: 2 µg/mL (≈ 4.39 µM) |
| NCc1ccc(C(=O)NC2Cc3cccc(C(=O)O)c3OB2O)cc1 (stereo not drawn) |  |  |  |  |  |  |  |  |  | IC50 [13]: 8.1 nM; IC50 [14]: 61 nM; IC50 [1]: 270 nM; IC50 [15]: 2000 nM |
| OB(O)c1cc(-n2cc(-c3ccsc3)nn2)ccc1F | 39.8 mm | 0.12 µg/mL (≈ 0.415 µM) | 7.61 | 800 nM | ≤ 0.06 µg/mL | > 64 µg/mL | 1 µg/mL (≈ 3.46 µM) | ≤ 0.06 µg/mL | 35% |  |
| [N-]=[N+]=Nc1cccc(B(O)O)c1 | 31.3 mm | ≤ 0.06 µg/mL | 8.27 | 450 nM | ≤ 0.06 µg/mL | > 64 µg/mL | 0.25 µg/mL (≈ 1.53 µM) |  | 34% | MIC [23]: 1 µg/mL |
| C[C@@H](O)[C@H]1C(=O)N2C(C(=O)O)=C(S[C@@H]3CN[C@H](C(=O)N(C)C)C3)[C@H](C)[C@H]12 [MEROPENEM] |  |  |  |  |  |  |  |  |  | MIC [24]: 0.5 µg/mL (≈ 1.3 µM); MIC [25]: 0.25 µg/mL (≈ 0.652 µM); Activity [26]: Active |
| [N-]=[N+]=NCc1ccc(F)c(B(O)O)c1 | 29 mm | ≤ 0.06 µg/mL | 7.22 | 410 nM | ≤ 0.06 µg/mL | > 64 µg/mL | 0.5 µg/mL (≈ 2.56 µM) | ≤ 0.06 µg/mL | 40% |  |
